Measurements reported in ChEMBL document CHEMBL1770075, “Thermal solvent-free synthesis of novel pyrazolyl chalcones and pyrazolines as potential antimicrobial agents” (2011).
Converted amounts (≈) assume the structure as drawn.

Key:
Format in all cases: functional
[1] = system: Trichophyton mentagrophytes; experiment: Antifungal activity against Trichophyton mentagrophytes after 48 hrs
Procedure, shortened: (§1)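 Broth with two-fold serial dilutions of compound was inoculated with 1.6 × 10⁴–6 × 10⁴ c.f.u/ml and incubated at 35 °C. MIC is the lowest concentration that arrests growth. For MFC, 0.1 ml was spread on agar, colonies were counted after 48 h at 35 °C, and the endpoint was the lowest concentration killing 99.9%.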

[2] = system: Talaromyces marneffei; experiment: Antifungal activity against Penicillium marneffei after 48 hrs; procedure, shortened: as §1
[3] = system: Streptococcus pyogenes; experiment: Antibacterial activity against clinical isolate of Streptococcus pyogenes after 24 hrs by broth dilution method
[4] = system: Staphylococcus aureus; experiment: Bactericidal activity against methicillin-resistant Staphylococcus aureus after 18 to 24 hrs by colony counting method
Procedure, shortened: (§2)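 Colonies were counted after 18–24 h at 35 °C. MBC is the lowest concentration that kills 99.9% of the inoculum.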

[5] = system: Escherichia coli; experiment: Bactericidal activity against Escherichia coli ATCC 25922 after 18 to 24 hrs by colony counting method; procedure, shortened: as §2
[6] = system: Candida albicans; experiment: Antifungal activity against Candida albicans after 48 hrs by agar diffusion method
[7] = system: Aspergillus fumigatus; experiment: Antifungal activity against Aspergillus fumigatus after 48 hrs; procedure, shortened: as §1
[8] = system: Talaromyces marneffei; experiment: Antifungal activity against Penicillium marneffei after 48 hrs by agar diffusion method
[9] = system: Klebsiella pneumoniae; experiment: Antibacterial activity against clinical isolate of Klebsiella pneumoniae after 24 hrs by disk diffusion method
[10] = system: Escherichia coli; experiment: Antibacterial activity against Escherichia coli ATCC 25922 after 24 hrs by disk diffusion method
[11] = system: Candida albicans; experiment: Antifungal activity against Candida albicans after 48 hrs; procedure, shortened: as §1
[12] = system: Streptococcus pyogenes; experiment: Bactericidal activity against clinical isolate of Streptococcus pyogenes after 18 to 24 hrs by colony counting method
[13] = system: Klebsiella pneumoniae; experiment: Bactericidal activity against clinical isolate of Klebsiella pneumoniae after 18 to 24 hrs by colony counting method
[14] = system: Aspergillus fumigatus; experiment: Antifungal activity against Aspergillus fumigatus after 48 hrs by agar diffusion method
[15] = system: Escherichia coli; experiment: Antibacterial activity against Escherichia coli ATCC 25922 after 24 hrs by broth dilution method; settings: ATCC 25922, 24 h
[16] = system: Pseudomonas aeruginosa; experiment: Antibacterial activity against Pseudomonas aeruginosa ATCC 27853 after 24 hrs by broth dilution method; settings: ATCC 27853, 24 h
[17] = system: Trichophyton mentagrophytes; experiment: Antifungal activity against Trichophyton mentagrophytes after 48 hrs by agar diffusion method
[18] = system: Staphylococcus aureus; experiment: Antibacterial activity against methicillin-resistant Staphylococcus aureus after 24 hrs by broth dilution method
[19] = system: Pseudomonas aeruginosa; experiment: Bactericidal activity against Pseudomonas aeruginosa ATCC 27853 after 18 to 24 hrs by colony counting method; procedure, shortened: as §2
[20] = system: Pseudomonas aeruginosa; experiment: Antibacterial activity against Pseudomonas aeruginosa ATCC 27853 after 24 hrs by disk diffusion method
[21] = system: Streptococcus pyogenes; experiment: Antibacterial activity against clinical isolate of Streptococcus pyogenes after 24 hrs by disk diffusion method
[22] = system: Klebsiella pneumoniae; experiment: Antibacterial activity against clinical isolate of Klebsiella pneumoniae after 24 hrs by broth dilution method
[23] = system: Staphylococcus aureus; experiment: Antibacterial activity against methicillin-resistant Staphylococcus aureus after 24 hrs by disk diffusion method
[24] = system: Candida albicans; experiment: Antifungal activity against Candida albicans after 48 hrs by Halo zone test
[25] = system: Aspergillus fumigatus; experiment: Antifungal activity against Aspergillus fumigatus after 48 hrs by Halo zone test
[26] = system: Talaromyces marneffei; experiment: Antifungal activity against Penicillium marneffei after 48 hrs by Halo zone test
[27] = system: Trichophyton mentagrophytes; experiment: Antifungal activity against Trichophyton mentagrophytes after 48 hrs by Halo zone test

Cc1nn(-c2ccccc2)c(Cl)c1/C=C/C(=O)C1C(=O)N(C)C(=O)N(C)C1=O
MFC [1]: 50 µg/mL (≈ 125 µM) | MIC [1]: 25 µg/mL (≈ 62.4 µM) | MFC [2]: 50 µg/mL (≈ 125 µM) | MIC [2]: 25 µg/mL (≈ 62.4 µM) | MIC [3]: 25 µg/mL (≈ 62.4 µM) | MBC [4]: 50 µg/mL (≈ 125 µM) | MBC [5]: 50 µg/mL (≈ 125 µM) | diameter of the inhibition zone (DIZ) [6]: 21.3 mm | MFC [7]: 50 µg/mL (≈ 125 µM) | MIC [7]: 25 µg/mL (≈ 62.4 µM) | diameter of the inhibition zone (DIZ) [8]: 14.8 mm | diameter of the inhibition zone (DIZ) [9]: 16.1 mm | diameter of the inhibition zone (DIZ) [10]: 22.2 mm | MFC [11]: 50 µg/mL (≈ 125 µM) | MIC [11]: 25 µg/mL (≈ 62.4 µM) | MBC [12]: 50 µg/mL (≈ 125 µM) | MBC [13]: 100 µg/mL (≈ 249 µM) | diameter of the inhibition zone (DIZ) [14]: 18.6 mm | MIC [15]: 25 µg/mL (≈ 62.4 µM) | MIC [16]: 25 µg/mL (≈ 62.4 µM) | diameter of the inhibition zone (DIZ) [17]: 17.2 mm | MIC [18]: 25 µg/mL (≈ 62.4 µM) | MBC [19]: 100 µg/mL (≈ 249 µM) | diameter of the inhibition zone (DIZ) [20]: 25.2 mm | diameter of the inhibition zone (DIZ) [21]: 20.1 mm | MIC [22]: 50 µg/mL (≈ 125 µM) | diameter of the inhibition zone (DIZ) [23]: 17.3 mm

COC1=CC(=O)C[C@@H](C)[C@]12Oc1c(Cl)c(OC)cc(OC)c1C2=O [GRISEOFULVIN]
MFC [1]: 25 µg/mL (≈ 70.9 µM) | MIC [1]: 6.25 µg/mL (≈ 17.7 µM) | MFC [2]: 25 µg/mL (≈ 70.9 µM) | MIC [2]: 12.5 µg/mL (≈ 35.4 µM) | diameter of the inhibition zone (DIZ) [24]: 30 mm | MFC [7]: 25 µg/mL (≈ 70.9 µM) | MIC [7]: 12.5 µg/mL (≈ 35.4 µM) | MFC [11]: 12.5 µg/mL (≈ 35.4 µM) | MIC [11]: 6.25 µg/mL (≈ 17.7 µM) | diameter of the inhibition zone (DIZ) [25]: 27 mm | diameter of the inhibition zone (DIZ) [26]: 20 mm | diameter of the inhibition zone (DIZ) [27]: 24 mm

Cc1nn(-c2ccccc2)c(Cl)c1C1CC(C2C(=O)N(C)C(=O)N(C)C2=O)=NN1 (stereo not drawn)
MFC [1]: 100 µg/mL (≈ 241 µM) | MIC [1]: 25 µg/mL (≈ 60.3 µM) | MFC [2]: > 100 µg/mL | MIC [2]: 50 µg/mL (≈ 121 µM) | MIC [3]: 25 µg/mL (≈ 60.3 µM) | MBC [4]: 100 µg/mL (≈ 241 µM) | MBC [5]: 100 µg/mL (≈ 241 µM) | diameter of the inhibition zone (DIZ) [6]: 20.8 mm | MFC [7]: 100 µg/mL (≈ 241 µM) | MIC [7]: 25 µg/mL (≈ 60.3 µM) | diameter of the inhibition zone (DIZ) [8]: 14.2 mm | diameter of the inhibition zone (DIZ) [9]: 15.7 mm | diameter of the inhibition zone (DIZ) [10]: 19.6 mm | MFC [11]: 100 µg/mL (≈ 241 µM) | MIC [11]: 25 µg/mL (≈ 60.3 µM) | MBC [12]: 50 µg/mL (≈ 121 µM) | MBC [13]: 100 µg/mL (≈ 241 µM) | diameter of the inhibition zone (DIZ) [14]: 17.4 mm | MIC [15]: 25 µg/mL (≈ 60.3 µM) | MIC [16]: 50 µg/mL (≈ 121 µM) | diameter of the inhibition zone (DIZ) [17]: 16.9 mm | MIC [18]: 50 µg/mL (≈ 121 µM) | MBC [19]: 100 µg/mL (≈ 241 µM) | diameter of the inhibition zone (DIZ) [20]: 21.8 mm | diameter of the inhibition zone (DIZ) [21]: 17.1 mm | MIC [22]: 50 µg/mL (≈ 121 µM) | diameter of the inhibition zone (DIZ) [23]: 16.5 mm

Cc1nn(-c2ccccc2)c(Cl)c1/C=C/C(=O)C1C(=O)NC(=S)NC1=O
MFC [1]: 50 µg/mL (≈ 129 µM) | MIC [1]: 25 µg/mL (≈ 64.3 µM) | MFC [2]: 100 µg/mL (≈ 257 µM) | MIC [2]: 25 µg/mL (≈ 64.3 µM) | MIC [3]: 25 µg/mL (≈ 64.3 µM) | MBC [4]: 50 µg/mL (≈ 129 µM) | MBC [5]: 100 µg/mL (≈ 257 µM) | diameter of the inhibition zone (DIZ) [6]: 20.4 mm | MFC [7]: 50 µg/mL (≈ 129 µM) | MIC [7]: 25 µg/mL (≈ 64.3 µM) | diameter of the inhibition zone (DIZ) [8]: 14.1 mm | diameter of the inhibition zone (DIZ) [9]: 15.4 mm | diameter of the inhibition zone (DIZ) [10]: 20.7 mm | MFC [11]: 50 µg/mL (≈ 129 µM) | MIC [11]: 25 µg/mL (≈ 64.3 µM) | MBC [12]: 100 µg/mL (≈ 257 µM) | MBC [13]: 50 µg/mL (≈ 129 µM) | diameter of the inhibition zone (DIZ) [14]: 17.9 mm | MIC [15]: 50 µg/mL (≈ 129 µM) | MIC [16]: 25 µg/mL (≈ 64.3 µM) | diameter of the inhibition zone (DIZ) [17]: 17.1 mm | MIC [18]: 25 µg/mL (≈ 64.3 µM) | MBC [19]: 100 µg/mL (≈ 257 µM) | diameter of the inhibition zone (DIZ) [20]: 22.1 mm | diameter of the inhibition zone (DIZ) [21]: 18.4 mm | MIC [22]: 25 µg/mL (≈ 64.3 µM) | diameter of the inhibition zone (DIZ) [23]: 17.1 mm
